# Experimental data taken from the EternaBench riboswitch data.
# Test system: MS2 coat protein
# Assay: apparent Kd, MS2 coat protein; higher = weaker binding; RNA-MaP array; FMN 200 µM where present
# Summary of the method: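 Stalled E. coli RNA polymerase produced the designs on Illumina sequencing-chip clusters. SNAP-549-labelled MS2 coat protein was added from 0.7 or 1.5 nM, doubling to 3 µM, without and then with constant ligand, in 100 mM Tris-HCl pH 7.5, 80 mM KCl, 4 mM MgCl2, BSA, DTT, yeast tRNA and Tween-20. The apparent Kd is the median of filtered per-cluster fits of green signal normalised to red-channel RNA signal and control-cluster median Fmax.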
# [1] = designed as: OFF switch for flavin mononucleotide, no ligand
# [2] = ligand present: flavin mononucleotide, designed as: OFF switch for flavin mononucleotide
# [3] = designed as: ON switch for flavin mononucleotide, no ligand
# [4] = ligand present: flavin mononucleotide, designed as: ON switch for flavin mononucleotide
Sequence,apparent Kd [1] [nM],apparent Kd [2] [nM],apparent Kd [3] [nM],apparent Kd [4] [nM]
GAGUGACAUGAGGAUCACCCAUGUGAGGAUAUCGGACGGACCUUGUUGGCUUCCGCCGCGAGAAGGCACCUCGG,43.9,40.2,,
GAUACACAUGAGGAUCACCCAUGUGAGGAUAUGCGUACGUUGUCCGUAGGCGACGUGCGCAGAAGGCGCAAGGU,83.2,95.3,,
GAUAGGACAGAGAAGGUACGUGCUAGAGAUACUAGCAAAAUUACCUCACAUGAGGAUCACCCAUGUAAGGAUAUCUGUCCUAUC,4.82,5.54,,
GAUCAGAUAGGAUAUACAGGCUCGUCUUUAUAUUGAUCCCGACAUGAGGAUCACCCAUGUAGAAGGAUCAGAUC,16.4,45.7,,
GAUCCACAUGAGGAUCACCCAUGUGAGGAUAUGAUACUAUGUACUUCGGUACAUAGUAUCAGAAGGCAUAUGAA,42,196,,
GAUCCUUCUGUUAGGAUAUGCUUUGGGCUUCCGCAGCAGAAGGAACAUGAGGAUCACCCAUGUCCAAUGCCGUC,56.6,63.9,,
GAUUAACAUGAGGAUCACCCAUGUCGUUAUAUGGGAGGAUAUACGUGGACCGUAGUCCGCGUAGAAGGCCUAAUUG,,,311,60.3
GAUUGGCGACAAUUACAUGAGGAUCACCCAUGUUGUAGUAUGCAGGAUAUGUGGUAUAUUAUUUAACAGAAGGGCAAUAAUUUU,,,69.6,85.9
GCAACGCCUGACAUGAGGAUCACCCAUGUUAGAUUGUUAUGUCAGGAUAUUGUCGCGAAACGUGAUGAGAAGGGAUAUGUUGCU,,,815,53.9
GCAAUAGCAUGAGGAUAUGCUGGAGUUUAGACAGUAGAAGGCAUGUCAUAAGACAUGAGGAUCACCCAUGUAGUUACAAUGGCA,,,18.4,13.6
GCACAUGGCAUAGGAUAUAGAACUAUACAUUAUAUAGGUAGUGUCACAACACUAGAAGGAUGAAACAUGAGGAUCACCCAUGUA,,,14.9,12.2
GCACAUGGCAUAGGAUAUAGAGCUUUAGUUUAUAUAGGUAGUUGGACUUAACUAGAAGGAUGGUACAUGAGGAUCACCCAUGUU,,,20.6,17.4
GCACGGAAAGGAUAUGCACGGCUAGCUCGCGUUUUUGUGUGACAUGAGGAUCACCCAUGUAGAAGGUUCAGUGG,68,71.8,,
GCACGGAGUGUAGGAUAUUAGUGCGAUUAGCACUGAGAAGGACAUGAGGAUCACCCAUGUUCCUCAAUAACAUACCUUCCGUGC,13.8,10.6,,
GCACGGUUGCUAGGAUAUCCUUGCGAUUAGCAAGGAGAAGGAGCACAUGAGGAUCACCCAUGUACCUCAAUAAUCCAUCCGUGC,14.8,14.2,,
GCACUCAAGUUAGGAUAUGGAUCGGAAAACGAUCCAGAAGGAAUAUGGGAACAUGAGGAUCACCCAUGUUCCAGAAACGAGUGC,,,62.5,30.4
GCACUGGAUGUAGGAUAUCAGGACGAUAAGUCCUGAGAAGGACAUGAGGAUCACCCAUGUAAAACUCAACCAGUGCAUAAUAUA,14.5,18.5,,
GCACUGGCAGGAUAUACAUGAGGAUCACCCAUGUGACCCUUGAUGUACUCGCGUACACGUAGAAGGGCCUGUGC,120,571,,
GCACUUCGGCAGAAGGGACUAAGGGUAUGGUAGUCAGGAUAUGCAGGGUGGGCGUUUCACAUGAGGAUCACCCAUGUAGGACCA,,,21.1,7.78
GCAGCGCUUGACAUGAGGAUCACCCAUGUUAGAUUGUUAUGUCAGGAUAUAGUCUAGAAACUAGACUAGAAGGGAUAUGCUGCU,,,290,34.1
GCAGCUUGGCAGAAGGCCUAGGUGGCGGACCUAGGAGGAUAUGCUACAUGAGGAUCACCCAUGUGGGUGGGAGAAUCCUAGGAG,133,132,,
GCAGGAUAAGUGAGGAUAUACCUAUGGAUACAUAGGUAGAAGGCACAUGAGGAUCACCCAUGUUCCUUGCCUGC,13,42.7,,
GCAGGUUAAGUCAGGAUAUACCUAUGGAUACAUAGGUAGAAGGGACAUGAGGAUCACCCAUGUGGCUCACCUGC,24.2,40.2,,
GCAGGUUAAGUCAGGAUAUACCUAUGGAUACAUAGGUAGAAGGGACAUGAGGAUCACCCAUGUUCCUCACCUGC,15.6,34.3,,
GCAGUAAAUAAAUGCACAUGAGGAUCACCCAUGUGGGAGGCACAGGAUAUCGUAUCAUAGUAGUACGAGAAGGGUGAUAAUCUC,,,370,64.2
GCAGUGUCAGGAUAUAGUUCGAGUUCGGAAAUGAGCUUGAGCUAGAAGGGACAUGAGGAUCACCCAUGUGCUGU,38,83.2,,
GCAUGACAAAGUCAUGCAAUACGAACAUGAGGAUCACCCAUGUAGGAUAUGCUACUCAAAGAGUAGCAGAAGGACAUGUGCCUU,36.1,288,,
GCAUUGAUAACAGGAUAUAUGUUUCCUACAUGAGGAUCACCCAUGUAGGUGAUCAGCCGCGAAAAGUAGAAGGGUUAUCAAUGC,,,18,16.7

Sequence,apparent Kd [1] [nM],apparent Kd [2] [nM],apparent Kd [3] [nM],apparent Kd [4] [nM]
GCCAAGCUAGGAUAUACCCAGGGUUUGUUCUCUAACAACACACAUGAGGAUCACCCAUGUAGAAGGAGCCGGGA,38.3,81,,
GCCAGGAUGUGAGGAUAUGCUGAGGAUACCUCAGCAGAAGGCACAUGAGGAUCACCCAUGUACACUUAUCAUAAAUACCCUGGC,13.5,18.1,,
GCCAUCACGUGAGGAUAUGCUCCCGUUUCGGGAGCAGAAGGCAUGUCAUAAGACAUGAGGAUCACCCAUGUAGUUAAGAUGGCA,,,317,12
GCCAUCGCAUGAGGAUAUGGCACCGUUUCGGUGCCAGAAGGCAUGUCAUAAGACAUGAGGAUCACCCAUGUGAAUAAGAUGGCA,,,360,38.5
GCCAUCGCAUGAGGAUAUGGUCACCUUUGGUGACCAGAAGGCAUGUCAUAAGACAUGAGGAUCACCCAUGUAGUUAAGAUGGCA,,,843,48
GCCAUCGGGUGAGGAUAUAAAAUUAUAAUUAAAUUAGAAGGCACCUCAUAAGACAUGAGGAUCACCCAUGUAGUUAAGAUGGCA,,,87.6,29.5
GCCAUUGCAUGAGGAUAUGCUCCCGUUUCGGGAGCAGAAGGCAUGUCAUAAGACAUGAGGAUCACCCAUGUAGUUAAGAUGGCA,,,398,15.2
GCCCGAACCACAGGAUAUCCCAAUGUUUUACAGGGAGAAGGGUGAGAGUAUGACAUGAGGAUCACCCAUGUUGUUCGGGUGGAA,,,709,227
GCCCGAUCCACGUUGGGCCCAGACAGAAGGGCACACGGUCUAAGUCACAUGAGGAUCACCCAUGUGCAGGAUAUGUCUCGACUC,7.63,25.9,,
GCCGAAAGUGUGAGGAUAUACCUAUGGAUACAUAGGUAGAAGGCACAUGAGGAUCACCCAUGUGUUUCAACGGC,19.3,71.6,,
GCCGAUUAAGUGAGGAUAUACCUAUGGAUACAUAGGUAGAAGGCACAUGAGGAUCACCCAUGUUCCUUAACGGC,11.2,30,,
GCCGCAGGAACAGGAUAUGUGGGCAUAAAAUUAUACCAGGCCCACAUGAGGAUCACCCAUGUGACACAGAAGGGUUCCUAAAUA,,,619,29.8
GCCUCACAUGAGGAUCACCCAUGUCAGGAUAUAGGAGACGGUAGCUUUGCUGCCAUCGCUAGAAGGGACUGGCU,68.2,111,,
GCCUCAUAGUAGAAGGGACUUAGGCAGUUAAGCAUCAUCUCCAUUUCACAUGAGGAUCACCCAUGUCAGGAUAUACUAAGAGGC,9.39,24.5,,
GCCUCAUAGUAGAAGGGACUUAGGCAGUUAAGCAUCAUGUCCAAUUAACAUGAGGAUCACCCAUGUCAGGAUAUACUAAGAGGC,8.03,25.1,,
GCCUUAUCGGUCAGGAUAUACACCCGCCAGUUGUUGUAGAAGGGACAUGAGGAUCACCCAUGUACAUUACAUUG,21.2,33.8,,
GCGAAUAACGAGGAUAUCGUAUCGGAAACGAUACGAGAAGGUGUAACAUGAGGAUCACCCAUGUUCCUCAACGC,37.5,36.4,,
GCGAGUAAAGCAGGAUAUCUAUUGUCUCUGUAACAUGAGGAUCACCCAUGUAGAGAAGGGCUUAGUCAUACAAUUCGAACUCGC,7.86,7.32,,
GCGAUUAAGUAGAAGGUACGUUAUAAGACAAUGUAAGGAUAUACUGACAUGAGGAUCACCCAUGUAAAAUUAGUUUACUGUCGC,,,7.34,6.44
GCGAUUUUGUAAGGAUAUACACGAGUUUUAAGUGUAGAAGGUACUUACAUGAGGAUCACCCAUGUAUUAAUGAUUACUAGUCGC,,,6.99,6.33
GCGAUUUUGUAGAAGGUACGUGAUUAGUCAAAGUAAGGAUAUACUGACAUGAGGAUCACCCAUGUAUUAAUAGUUAACAGUCGC,,,94.6,23.1
GCGCAGCCGGGUGAGGAUAUCGGUGGUAAAACAUGAGGAUCACCCAUGUCCGAAGCUCGGACUUCCGAGAAGGCGCCCAGCUGCA,,,115,14.4
GCGCCAUUGCAAGGAUAUCCUACAGAGGGUGCAGGAGAAGGUGCAUUGGUGAGACUAUAGGACAUGAGGAUCACCCAUGUACCU,,,14.8,17.9
GCGCGAAGGUAGGAUAUCCAGGGAUCUUCCCGCGGAGAAGGACCCACAUGAGGAUCACCCAUGUGGUGAUCCUG,16.1,17.4,,
GCGCGUUGAGGAUAUACGAACAUGUCGCCAGAUGUCAUGGUACAUGAGGAUCACCCAUGUAGAAGGUGGUGCGC,208,352,,
GCGCUAAAACAGAAGGCCAAAUACAUGAGGAUCACCCAUGUCGAAUCAUGGAGGAUAUGUUAUUAAUUACACGCAGAUGAGCGC,,,90.8,9.9
GCGCUUAUACAGAAGGCCAUAUACAUGAGGAUCACCCAUGUUAUUUGGUGGAGGAUAUGUUUUUUAUUACAGGUAGUUGAGCGC,,,7.42,5.91
